# Results pooled from the literature.
# Lines come from different studies, so protocols differ.
# Target: Phosphatidylinositol 4-kinase beta (PI4KB, Homo sapiens, UniProt Q9UBF8)
Structure (SMILES),test,setting,quantity,result
CN(C)CC#Cc1ccc(OCCCc2sc(N3CCc4cccc(C(=O)Nc5nc6ccccc6s5)c4C3)nc2C(=O)O)c(F)c1,"cell-free assay, competition with immobilised ligand",1 µM,remaining binding,100%
O=C(CSc1nc2nccnc2c(=O)n1CCc1ccccc1)Nc1ccccc1,"enzyme activity, inhibitor",10 µM,inhibition,< 20%
CCCCNc1ncc2c(-c3ccc(F)cc3)nn(C[C@H]3CC[C@H](N)CC3)c2n1,"target engagement in cells, inhibitor, chemoproteomics",20 mM,inhibition,29.3%
O=C(Nc1cnc(Oc2ccc(F)cc2)nc1)N1CCc2ncccc2[C@@H]1c1ccc(F)cc1,"cell-free assay, competition with immobilised ligand",1 µM,remaining binding,89%
O=C(Nc1nccs1)C(c1cc(F)ccc1O)N1Cc2ccccc2C1=O (stereo not shown),"enzyme activity, inhibitor",1 µM,inhibition,9%
Cc1ccc(C(=O)Nc2ccc(CN3CCN(C)CC3)c(C(F)(F)F)c2)cc1C#Cc1cnc2cccnn12,"enzyme activity, inhibitor",23.5 nM,remaining activity,89%
c1ccc(CNc2nc(N3CCOc4ccccc43)nc3c2CCCC3)cc1,"target engagement in cells, inhibitor, chemoproteomics",20 mM,inhibition,-16.5%
Nc1ncnc2occ(-c3ccc(NC(=O)Nc4cc(C(F)(F)F)ccc4F)cc3)c12,"enzyme activity, inhibitor",20 µM,remaining activity,5.9%
CS(=O)(=O)Nc1cccc(-c2csc(NC(=O)CSc3nc4nccnc4c(=O)n3CCc3ccccc3)n2)c1,"enzyme activity, inhibitor",10 µM,inhibition,17%
CC1CCCN1c1nccc(-c2cnn3ncccc23)n1 (stereo not shown),binding,1 µM,remaining binding,100%
